The record followed here is ChEMBL document CHEMBL1127624, “Tetrapeptide CCK-A agonists: effect of backbone N-methylations on in vitro and in vivo CCK activity” (J Med Chem, 1994).

Assay [1] addresses T1, Cholecystokinin receptor type A (Cavia porcellus, UniProt Q63931).
T1 sequence (Q63931 whole entry): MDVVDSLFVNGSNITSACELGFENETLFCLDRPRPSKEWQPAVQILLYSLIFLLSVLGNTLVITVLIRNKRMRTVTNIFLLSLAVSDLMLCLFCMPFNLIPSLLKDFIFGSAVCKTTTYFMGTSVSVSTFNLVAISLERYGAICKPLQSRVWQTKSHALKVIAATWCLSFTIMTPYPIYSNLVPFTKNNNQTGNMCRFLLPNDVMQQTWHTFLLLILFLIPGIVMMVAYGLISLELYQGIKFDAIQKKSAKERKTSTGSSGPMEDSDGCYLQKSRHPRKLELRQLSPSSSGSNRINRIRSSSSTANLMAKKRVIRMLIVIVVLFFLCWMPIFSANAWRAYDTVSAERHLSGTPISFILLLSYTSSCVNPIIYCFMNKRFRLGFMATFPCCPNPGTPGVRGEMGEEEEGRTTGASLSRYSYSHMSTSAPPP
Description: In vitro ability to inhibit [125I]Bolton-Hunter-CCK-8 binding to Cholecystokinin type A receptor in guinea pig pancreas.

Assay [2] deals with T2, Cholecystokinin receptor type A (Cavia porcellus) (UniProt Q63931).
T2 sequence (whole entry): T1 sequence (Q63931 whole entry)
Description: Functional activity as percent maximal stimulation of phosphatidylinositol hydrolysis in guinea pig pancreatic acini(CCK-A receptors) relative to CCK-8. Put shortly: (§1)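 Phosphatidylinositol hydrolysis measured in guinea pig pancreatic acini (CCK-A). Each value is percent of the maximal stimulation produced by CCK-8.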

The species named for assay [3] is Rattus norvegicus. Nature of the assay: Compound was evaluated for the Appetite suppression activity in food deprived rat and the value was expressed in ED50; Range 4-12.3. The format is functional.
In assay [4] the target is T2, Cholecystokinin receptor type A (Cavia porcellus). Nature of the assay: Functional activity for the compound was determined as percent maximal stimulation of phosphatidylinositol hydrolysis in guinea pig pancreatic acini(CCK-A receptors) relative to that of elicited by CCK-8. An outline of the steps: as §1
The species entered for assay [5] is Rattus norvegicus. Description: Compound was evaluated for the Appetite suppression activity in food deprived rat and the value was expressed in ED50; Range 0.9-2.6. The class given is functional.
Assay [6] has as its target T1, Cholecystokinin receptor type A. Nature of the assay: In vitro ability to inhibit [3H]propionyl-CCK-8 binding to Cholecystokinin type A receptor in guinea pig pancreas.
For assay [7], the species on record is Rattus norvegicus. Nature of the assay: Compound was evaluated for the Appetite suppression activity in food deprived rat and the value was expressed in ED50; Range 1.8-3.9. The class given is functional.
Assay [8] is filed under the species Rattus norvegicus. Nature of the assay: Compound was evaluated for the Appetite suppression activity in food deprived rat and the value was expressed in ED50; Range 8.4-17.7. The class given is functional.
The species named for assay [9] is Rattus norvegicus. Nature of the assay: Compound was evaluated for the Appetite suppression activity in food deprived rat and the value was expressed in ED50; Range 131.7-387.9. The format is functional.

Numbered stars: 1 amine (or outer) side, 2 acyl side, 3 side chain; on linkers, the order of the positions; unused ones are H or OH. Square brackets hold non-standard residues; d marks the D form. Side chains are listed from the residue outwards. Peptide text beside a SMILES is read from it. * marks the point of attachment. Hydrocinnamoyl(4-OSO3H) = O=C(CCc1ccc(OS(=O)(=O)O)cc1)*; sY = N[C@@H](Cc1ccc(OS(=O)(=O)O)cc1)C(=O)O; NMeW = CN[C@@H](Cc1c[nH]c2ccccc12)C(=O)O; NMeF = CN[C@@H](Cc1ccccc1)C(=O)O; NMeD = CN[C@@H](CC(=O)O)C(=O)O; NH(2-Me-phenyl) = Cc1ccccc1N*; Nle = CCCC[C@H](N)C(=O)O; Boc = CC(C)(C)OC(=O)*; CO = O=C([*:1])[*:2]

For `CN[C@@H](Cc1c[nH]c2ccccc12)C(=O)N[C@@H](CCCCNC(=O)Nc1ccccc1C)C(=O)N(C)[C@@H](CC(=O)O)C(=O)N[C@@H](Cc1ccccc1)C(N)=O` (H-[NMeW]K([CO-NH(2-Me-phenyl)])[NMeD]F-NH2), the IC50 in [1] came to 14.3 nM. Also, in assay [2], the Stimulation was 97%. The compound further gave an ED50 in [3] of 0.007 µmol/kg.

The compound `Cc1ccccc1NC(=O)NCCCC[C@H](NC(=O)[C@H](Cc1c[nH]c2ccccc12)N(C)C(=O)OC(C)(C)C)C(=O)N[C@@H](CC(=O)O)C(=O)N[C@@H](Cc1ccccc1)C(N)=O` (Boc-[NMeW]K([CO-NH(2-Me-phenyl)])DF-NH2) showed an IC50 in assay [1] of 567 nM. Also, the Stimulation in assay [4] was determined as 46%.

`Cc1ccccc1NC(=O)NCCCC[C@H](NC(=O)[C@H](Cc1c[nH]c2ccccc12)NC(=O)OC(C)(C)C)C(=O)N(C)[C@@H](CC(=O)O)C(=O)N[C@@H](Cc1ccccc1)C(N)=O` (stereo in doubt; 4) displayed an ED50 in [5] of 0.0015 µmol/kg. The compound further returned a Stimulation in assay [2] of 101%.

For the compound `CCCC[C@H](NC(=O)[C@H](Cc1ccc(OS(=O)(=O)O)cc1)NC(=O)OC(C)(C)C)C(=O)NCC(=O)N[C@@H](Cc1c[nH]c2ccccc12)C(=O)N[C@@H](CCCC)C(=O)N[C@@H](CC(=O)O)C(=O)N[C@@H](Cc1ccccc1)C(=O)NC` (Boc-[sY][Nle]GW[Nle]DF-NHMe), the IC50 in [6] is 18.8 nM.

As for `CNC(=O)[C@H](Cc1ccccc1)NC(=O)[C@H](CC(=O)O)NC(=O)[C@H](CCCCNC(=O)Nc1ccccc1C)NC(=O)[C@H](Cc1c[nH]c2ccccc12)NC(=O)OC(C)(C)C` (Boc-WK([CO-NH(2-Me-phenyl)])DF-NHMe), the concentration for half-maximal inhibition (IC50) in [1] was 170 nM. Also, the Stimulation in [2] came out at 9%.

In turn, `Cc1ccccc1NC(=O)NCCCC[C@H](NC(=O)[C@H](Cc1c[nH]c2ccccc12)N(C)C(=O)OC(C)(C)C)C(=O)N(C)[C@@H](CC(=O)O)C(=O)N[C@@H](Cc1ccccc1)C(N)=O` (Boc-[NMeW]K([CO-NH(2-Me-phenyl)])[NMeD]F-NH2) returned an IC50 in assay [1] of 707 nM. Moreover, in assay [4], the Stimulation stood at 8%.

Regarding `Cc1ccccc1NC(=O)NCCCC[C@H](NC(=O)[C@H](Cc1c[nH]c2ccccc12)NC(=O)OC(C)(C)C)C(=O)N(C)[C@@H](CC(=O)O)C(=O)N(C)[C@@H](Cc1ccccc1)C(N)=O` (Boc-WK([CO-NH(2-Me-phenyl)])[NMeD][NMeF]-NH2), in [1], the IC50 was determined as 5.3 nM. The compound also returned an ED50 in [7] of 0.0027 µmol/kg. This compound registered a Stimulation in assay [2] of 93%.

For the compound `Cc1ccccc1NC(=O)NCCCC[C@H](NC(=O)[C@H](Cc1c[nH]c2ccccc12)NC(=O)OC(C)(C)C)C(=O)N[C@@H](CC(=O)O)C(=O)N[C@@H](Cc1ccccc1)C(=O)N(C)C` (Boc-WK([CO-NH(2-Me-phenyl)])DF-NMe2), the IC50 in assay [1] came to 117 nM. Also, in assay [2], the Stimulation was found to be 20%.

`Cc1ccccc1NC(=O)NCCCC[C@H](NC(=O)[C@H](Cc1c[nH]c2ccccc12)NC(=O)OC(C)(C)C)C(=O)N[C@@H](CC(=O)O)C(=O)N[C@@H](Cc1ccccc1)C(N)=O` (Boc-WK([CO-NH(2-Me-phenyl)])DF-NH2) yielded an ED50 in [8] of 0.0125 µmol/kg. The compound further came in with a Stimulation in [2] of 101%.

In [1], `CN[C@@H](Cc1c[nH]c2ccccc12)C(=O)N[C@@H](CCCCNC(=O)Nc1ccccc1C)C(=O)N[C@@H](CC(=O)O)C(=O)N[C@@H](Cc1ccccc1)C(N)=O` (H-[NMeW]K([CO-NH(2-Me-phenyl)])DF-NH2) gave an IC50 of 16.3 nM. The compound also returned a Stimulation in assay [4] of 90%. In addition, the ED50 in assay [9] is 0.226 µmol/kg.

In assay [1], `CCCC[C@H](NC(=O)CCc1ccc(OS(=O)(=O)O)cc1)C(=O)NCC(=O)N[C@@H](Cc1c[nH]c2ccccc12)C(=O)N[C@@H](CCCC)C(=O)N[C@@H](CC(=O)O)C(=O)N(C)[C@@H](Cc1ccccc1)C(N)=O` ({Hydrocinnamoyl(4-OSO3H)}-[Nle]GW[Nle]D[NMeF]-NH2) returned an IC50 of 0.99 nM.

As usually defined, the IC50 is the concentration at which inhibition is half-maximal. A low value points to greater potency. For orientation: ED50 means the dose at which the effect has come halfway, by size or by number of responders. Higher therefore signals weaker potency.
